Marks after values point to notes of the source that are not given here.
Assays:
[1] = test system: hOCT2 stably transfected HEK293 cells; assay: MTT cytotoxicity assay, hOCT2 cells; assay type: cell-based, human; conditions: for TC50 OCT2: MTT, 72 h, hOCT2 HEK293 cells, mean±SD of six experiments; for Fold increase over pcDNA5 OCT2: ratio of TC50 pcDNA5 to TC50 hOCT2 cells
[2] = test system: hOCT1-3 stably transfected HEK293 cells; assay: MTT cytotoxicity assay, result stated across hOCT1-3 cells; conditions: compared to vector-transfected HEK293 cells
[3] = test system: hOCT1 stably transfected HEK293 cells; assay: MTT cytotoxicity assay, hOCT1 cells; assay type: cell-based, human; conditions: for TC50 OCT1: MTT, 72 h, hOCT1 HEK293 cells, mean±SD of six experiments; for Fold increase over pcDNA5 OCT1: ratio of TC50 pcDNA5 to TC50 hOCT1 cells
hOCT1 [4] = biological target: T1, hOCT1 (Homo sapiens, UniProt O15245); assay: ASP+-based fluorescence uptake inhibition assay, hOCT1; assay type: cell-based
T1 sequence (O15245 1-554): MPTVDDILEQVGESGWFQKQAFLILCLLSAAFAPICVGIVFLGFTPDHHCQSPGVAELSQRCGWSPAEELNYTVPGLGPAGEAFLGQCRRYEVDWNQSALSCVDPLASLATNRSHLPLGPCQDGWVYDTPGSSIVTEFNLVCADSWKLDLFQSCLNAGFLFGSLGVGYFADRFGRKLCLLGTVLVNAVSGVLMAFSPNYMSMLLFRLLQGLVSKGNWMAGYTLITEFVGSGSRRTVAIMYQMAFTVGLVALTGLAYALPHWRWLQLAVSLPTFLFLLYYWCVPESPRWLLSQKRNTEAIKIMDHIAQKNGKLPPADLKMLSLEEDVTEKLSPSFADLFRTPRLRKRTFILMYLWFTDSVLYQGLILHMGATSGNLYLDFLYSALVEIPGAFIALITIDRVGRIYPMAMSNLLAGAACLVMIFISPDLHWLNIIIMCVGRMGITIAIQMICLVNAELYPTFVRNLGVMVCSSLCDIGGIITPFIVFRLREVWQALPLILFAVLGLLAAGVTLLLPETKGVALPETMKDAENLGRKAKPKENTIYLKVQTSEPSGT

[5] = test system: pcDNA5 (control) stably transfected HEK293 cells; assay: MTT cytotoxicity assay, pcDNA5 control cells; assay type: cell-based, human; conditions: 72 h, vector control HEK293 cells, mean±SD of six experiments
hOCT3 [6] = biological target: T2, hOCT3 (Homo sapiens, UniProt O75751); assay: ASP+-based fluorescence uptake inhibition assay, hOCT3; assay type: cell-based
T2 sequence (O75751 1-556): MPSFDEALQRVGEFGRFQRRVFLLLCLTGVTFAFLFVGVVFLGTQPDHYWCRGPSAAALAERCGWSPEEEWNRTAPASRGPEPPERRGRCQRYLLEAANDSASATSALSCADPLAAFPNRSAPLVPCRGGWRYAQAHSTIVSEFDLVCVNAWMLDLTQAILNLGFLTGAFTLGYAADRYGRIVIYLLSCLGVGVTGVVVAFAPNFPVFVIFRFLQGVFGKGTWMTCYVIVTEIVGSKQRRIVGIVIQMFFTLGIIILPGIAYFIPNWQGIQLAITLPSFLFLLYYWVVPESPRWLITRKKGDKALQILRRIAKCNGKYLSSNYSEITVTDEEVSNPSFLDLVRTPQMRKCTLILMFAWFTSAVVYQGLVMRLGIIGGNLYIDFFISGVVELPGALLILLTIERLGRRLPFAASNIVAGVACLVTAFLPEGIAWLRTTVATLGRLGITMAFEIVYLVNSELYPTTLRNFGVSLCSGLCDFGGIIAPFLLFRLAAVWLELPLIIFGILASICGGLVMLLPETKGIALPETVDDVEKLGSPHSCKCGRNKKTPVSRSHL

[7] = test system: hOCT3 stably transfected HEK293 cells; assay: MTT cytotoxicity assay, hOCT3 cells; assay type: cell-based, human; conditions: for TC50 OCT3: MTT, 72 h, hOCT3 HEK293 cells, mean±SD of six experiments; for Fold increase over pcDNA5 OCT3: ratio of TC50 pcDNA5 to TC50 hOCT3 cells
hOCT2 [8] = biological target: T3, hOCT2 (Homo sapiens, UniProt O15244); assay: ASP+-based fluorescence uptake inhibition assay, hOCT2; assay type: cell-based
T3 sequence (O15244 1-555): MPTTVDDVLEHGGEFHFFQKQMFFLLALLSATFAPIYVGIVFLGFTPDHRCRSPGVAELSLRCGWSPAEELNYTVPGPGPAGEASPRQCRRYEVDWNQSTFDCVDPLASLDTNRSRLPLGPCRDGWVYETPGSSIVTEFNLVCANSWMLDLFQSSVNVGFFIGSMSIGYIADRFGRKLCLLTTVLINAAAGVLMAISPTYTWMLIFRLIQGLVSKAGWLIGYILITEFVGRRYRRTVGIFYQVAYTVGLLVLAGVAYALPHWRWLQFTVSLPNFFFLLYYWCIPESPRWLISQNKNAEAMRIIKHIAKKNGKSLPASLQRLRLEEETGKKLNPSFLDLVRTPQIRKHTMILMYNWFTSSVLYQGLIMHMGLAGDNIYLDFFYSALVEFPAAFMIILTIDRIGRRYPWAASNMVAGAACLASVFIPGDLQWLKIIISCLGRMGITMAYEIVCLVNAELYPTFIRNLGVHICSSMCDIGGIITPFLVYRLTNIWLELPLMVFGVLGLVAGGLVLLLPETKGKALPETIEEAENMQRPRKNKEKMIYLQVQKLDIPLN

[9] = single ingestion of Ayahuasca, healthy volunteers; ref Riba et al., 2012; cited from earlier work
hOCT1 [10] = biological target: T1, hOCT1; assay: β-Carboline uptake assay; assay type: in vitro ADME; conditions: 1 μM substrate, 30 minutes
How it was run: (§1)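 Flp-in HEK293 cells stably expressing the transporter, with empty pcDNA5/FRT vector cells as control, were grown overnight at 100 000 cells/well on poly-L-ornithine-coated plastic. Cells were washed twice with HBSS, acclimated for 10 min at 37 °C, then given 1 µM substrate in HBSS for 30 min. Uptake was stopped with three ice-cold HBSS washes. Cells were lysed in acetonitrile with internal standard, and drug was quantified by ESI-positive LC-MS/MS and normalized to total protein (BCA).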

hOCT3 [11] = biological target: T2, hOCT3; assay: β-Carboline uptake assay; assay type: in vitro ADME; conditions: 1 μM substrate, 30 minutes
How it was run: as §1

hOCT2 [12] = biological target: T3, hOCT2; conditions: read-out: Ki for hOCT2; hOCT2 expressed in HEK293 cells; ref Ito et al., 2012; cited from earlier work
[13] = human plasma; ref Ito et al., 2012; cited from earlier work

| Structure (SMILES) | TC50 OCT2 [1] | Fold increase over pcDNA5 OCT2 [1] | Effect of hOCT1-3 expression on cytotoxicity (in words) [2] | TC50 OCT1 [3] | Fold increase over pcDNA5 OCT1 [3] | IC50 (hOCT1 [4]) | TC50 pcDNA5 [5] | IC50 (hOCT3 [6]) | TC50 OCT3 [7] | Fold increase over pcDNA5 OCT3 [7] | IC50 (hOCT2 [8]) | Plasma concentration after Ayahuasca [9] | Accumulation in hOCT1 transfected cells relative to vector cells (hOCT1 [10]) | Accumulation in hOCT3 transfected cells relative to vector cells (hOCT3 [11]) | Ki (hOCT2 [12]) | Clinically encountered concentrations in plasma [13] |
| --- | --- | --- | --- | --- | --- | --- | --- | --- | --- | --- | --- | --- | --- | --- | --- | --- |
| C[n+]1ccc2c(c1)[nH]c1ccccc12.[I-] [Norharmanium, 2-methyl-9H-β-carboline-2-ium, iodide] | 13.4±2.4 ^a μM | 8.9 fold | greatly increased toxicity | 9.05±2.54 ^a μM | 13.1 fold | 70.5 ± 6.6 µM | 119 ± 18 µM | 13.1 ± 0.1 µM | 10.8±1.4 ^a μM | 11.0 fold |  |  |  |  |  |  |
| Cn1c2c(c3ccccc31)CC[N+](C)=C2.[I-] [2,9-dimethyl-4,9-dihydro-3Hβ-carbolin-2-ium, iodide] | 117 ± 22 µM | 1.1 fold | no significant effect | 119 ± 33 µM | 1.1 fold | 40.4 ± 2.4 µM | 127 ± 18 µM | 7.3 ± 0.5 µM | 80.6 ± 7.2 µM | 1.6 fold | 0.524 ± 0.088 µM |  |  |  |  |  |
| C[n+]1ccc(-c2ccccc2)cc1 [MPP+, 1-methyl-4-phenylpyridinium] | 7.16±0.75 ^a μM | 8.9 fold |  | 3.88±0.38 ^a μM | 16.4 fold |  | 63.6 ± 12.7 µM |  | 5.86±0.68 ^a μM | 10.9 fold |  |  |  |  |  |  |
| COc1ccc2c3c([nH]c2c1)C(C)=NCC3 [Harmaline, 4,9-dihydro-7-methoxy-1-methyl-3H-pyrido[3,4-b] indole] | 35.5 ± 3.8 µM | 0.65 fold | no significant effect | 23.0 ± 5.1 µM | 1.0 fold | 27.6 ± 3.8 µM | 23.0 ± 3.6 µM | 4.76 ± 0.46 µM | 33.1 ± 8.2 µM | 0.69 fold |  | mid to high nanomolar range | ~ 2 fold | ~ 2 fold |  |  |
| CN/C(=N/CCSCc1nc[nH]c1C)NC#N [cimetidine] |  |  |  |  |  |  |  |  |  |  |  |  |  |  | 95 to 146 µM | 2.0 to 3.6 µM |
| COc1ccc2c(c1)[nH]c1c(C)nccc12 [Harmine, 7-methoxy-1-methyl-9H-pyrido[3,4-b] indole] | 3.01 ± 0.41 µM |  | no significant effect | 2.55 ± 0.26 µM |  | 23.1 ± 2.8 µM | 2.87 ± 0.47 µM | 17.7 ± 1 µM | 2.81 ± 0.23 µM |  |  |  |  |  |  |  |

— PMC5648609 (Xenobiotica; the fate of foreign compounds in biological …, 2017)
